Measured values: the M2OR odorant receptor database

Target: T1, OR5K1 (Homo sapiens) (UniProt Q8NHB7)
T1 sequence (whole entry): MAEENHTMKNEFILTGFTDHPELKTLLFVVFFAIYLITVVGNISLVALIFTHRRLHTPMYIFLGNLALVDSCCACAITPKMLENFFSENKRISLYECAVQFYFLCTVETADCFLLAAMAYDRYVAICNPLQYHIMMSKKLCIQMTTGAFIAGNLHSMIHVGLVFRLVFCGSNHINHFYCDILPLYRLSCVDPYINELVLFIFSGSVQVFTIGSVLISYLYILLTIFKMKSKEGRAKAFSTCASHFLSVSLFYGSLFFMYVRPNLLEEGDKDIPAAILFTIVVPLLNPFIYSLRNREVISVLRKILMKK
Conditions: stereoisomer not certain
Procedure, shortened: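 Each receptor–molecule pair is labelled responsive or non-responsive (inactive) according to whether the original authors judged the measured signal statistically different from baseline. The data were taken from the main text and supplementary material of published papers and checked for typos and inconsistencies. Assay methods differed by source, with transient luciferase assays in mammalian cell lines being common.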
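Further: active if original authors judged signal statistically different from baseline.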

Row | Compound | odorant receptor agonist call
1 | C=CCOC(=O)Cc1ccccc1 | inactive
2 | Cc1ccc(O)c(C)c1 | inactive
3 | Cc1ccccc1O | inactive
4 | CCOC(=O)Cc1ccccc1 | inactive
5 | O=Cc1ccc2c(c1)OCO2 | inactive
6 | NCC(=O)c1ccccc1 | inactive
7 | COc1ccc(C=O)cc1 | inactive
8 | C=CCSSCC=C | inactive
9 | C=CCc1ccc(OC)cc1 | inactive
10 | CSSC | inactive
11 | SCc1ccco1 | inactive
